This is an account of results in ChEMBL document CHEMBL4138041, “Synthesis and biological activity evaluation of novel peroxo-bridged derivatives as potential anti-hepatitis B virus agents” (Medchemcomm, 2017).

Series [1] deals with Hepatitis B virus. Kind of series: Antiviral activity against Hepatitis B virus infected in human HepG2.2.15 cells assessed as inhibition of HBeAg secretion at 3.13 ug/ml after 4 days by ELISA relative to control. The format is functional. The conditions noted are these: HepG2.2.15, 96 h. An outline of the steps: (§1)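 HepG2.2.15 cells in DMEM with nonessential amino acids, sodium pyruvate and 10% heat-inactivated FBS, 37 °C, 5% CO2, seeded at 1.0×10^5 cells/mL. Treated at 3.13 µg/mL for 4 or 8 days. Cleared supernatant stored at -20 °C, then HBsAg/HBeAg measured by ELISA, OD 450 nm. % inhibition = (1 − sample OD/untreated control OD)×100.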
For orientation: ELISA stands for enzyme-linked immunosorbent assay.

In series [2] the test system is Hepatitis B virus. Kind of series: Antiviral activity against Hepatitis B virus infected in human HepG2.2.15 cells assessed as inhibition of HBsAg secretion at 3.13 ug/ml after 8 days by ELISA relative to control. It is filed as functional. The note with it: HepG2.2.15, 192 h. An outline of the steps:
as §1

Series [3] concerns Hepatitis B virus. Kind of series: Antiviral activity against Hepatitis B virus infected in human HepG2.2.15 cells assessed as inhibition of HBsAg secretion at 3.13 ug/ml after 4 days by ELISA relative to control. The format is functional. The conditions noted are these: HepG2.2.15, 96 h. An outline of the steps: as §1
Series [4] relates to Hepatitis B virus. Kind of series: Antiviral activity against Hepatitis B virus infected in human HepG2.2.15 cells assessed as inhibition of HBeAg secretion at 3.13 ug/ml after 8 days by ELISA relative to control. It is filed as functional. The conditions noted are these: HepG2.2.15, 192 h. An outline of the steps:
as §1

Series [5] can be described thus: Therapeutic index, ratio of TC50 for human HepG2.2.15 cells to IC50 for Hepatitis B virus infected in human HepG2.2.15 cells assessed as inhibition of HBsAg secretion after 8 days. The conditions noted are these: read-out: TI. The format is toxicity, cell-based.
Series [6] is described as follows: Acute toxicity in ICR mouse assessed as mortality rate at 750 mg/kg, ip measured up to 14 days relative to control. It is filed as organism-based. The note with it: in vivo. An outline of the steps:
(§2)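 Kunming mice of both sexes, 18-22 g, six groups of six matched for weight and size, single intraperitoneal injection at 56, 178, 350, 422, 750 or 1000 mg/kg. General behaviour observed at 1, 4 and 24 h, then followed up to 14 days for behaviour, toxic effects and mortality. LD50 with 95% confidence interval derived from the dose groups.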

The subject of series [7] is Hepatitis B virus. Kind of series: Antiviral activity against Hepatitis B virus infected in human HepG2.2.15 cells assessed as inhibition of HBeAg secretion after 4 days by ELISA. It is filed as functional, organism-based. The conditions noted are these: HepG2.2.15, 96 h. The essentials:
(§3)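 HepG2.2.15 cells kept as monolayers in DMEM with nonessential amino acids, sodium pyruvate and 10% heat-inactivated FBS, 37 °C, 5% CO2. Seeded at 1.0×10^5 cells/mL in 96-well plates and exposed to a range of concentrations (ethanol-dissolved) for 4 or 8 days. Supernatant HBsAg/HBeAg measured by ELISA at 450 nm. % inhibition = (1 − sample OD/untreated control OD)×100.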

Series [8] is described as follows: Acute toxicity in ICR mouse assessed as mortality rate at 422 mg/kg, ip measured up to 14 days relative to control. The format is organism-based. The note with it: in vivo. The essentials:
as §2

The nature of series [9]: Acute toxicity in ICR mouse assessed as mortality rate at 178 mg/kg, ip measured up to 14 days relative to control. The conditions noted are these: in vivo. The format is organism-based. The essentials: as §2
The nature of series [10]: Acute toxicity in ICR mouse assessed as mortality rate at 1000 mg/kg, ip measured up to 14 days relative to control. The format is organism-based. The conditions noted are these: in vivo. An outline of the steps: as §2
Series [11] is described as follows: Therapeutic index, ratio of TC50 for human HepG2.2.15 cells to IC50 for Hepatitis B virus infected in human HepG2.2.15 cells assessed as inhibition of HBeAg secretion after 8 days. It is filed as toxicity, cell-based. The conditions noted are these: read-out: TI.
For series [12], the system named is Hepatitis B virus. Kind of series: Antiviral activity against Hepatitis B virus infected in human HepG2.2.15 cells assessed as inhibition of HBeAg secretion after 8 days by ELISA. The format is functional, organism-based. The conditions noted are these: HepG2.2.15, 192 h. The essentials:
as §3

Series [13] in a line: Therapeutic index, ratio of TC50 for human HepG2.2.15 cells to IC50 for Hepatitis B virus infected in human HepG2.2.15 cells assessed as inhibition of HBeAg secretion after 4 days. It is filed as toxicity, cell-based. The note with it: read-out: TI.
A short description of series [14]: Therapeutic index, ratio of TC50 for human HepG2.2.15 cells to IC50 for Hepatitis B virus infected in human HepG2.2.15 cells assessed as inhibition of HBsAg secretion after 4 days. The format is toxicity, cell-based. The conditions noted are these: read-out: TI.
For series [15], the system named is Hepatitis B virus. Kind of series: Antiviral activity against Hepatitis B virus infected in human HepG2.2.15 cells assessed as inhibition of HBsAg secretion after 8 days by ELISA. The conditions noted are these: HepG2.2.15, 192 h. The format is functional, organism-based. An outline of the steps: as §3
In series [16] the test system is Hepatitis B virus. Kind of series: Antiviral activity against Hepatitis B virus infected in human HepG2.2.15 cells assessed as inhibition of HBsAg secretion after 4 days by ELISA. The format is functional, organism-based. The note with it: HepG2.2.15, 96 h. The essentials:
as §3

Another series relates to HepG2 2.2.15. Kind of series: (§4) Cytotoxicity against human HepG2.2.15 cells after 4 days by MTS assay. It is filed as cell-based. The note with it: hepg2 2.2.15, 96 h. The essentials: (§5)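 HepG2.2.15 cells seeded at 1.0×10^5 cells/mL, grown 24 h at 37 °C in 5% CO2, then exposed to various concentrations (ethanol-dissolved) for 4 days. Medium removed and MTS added for 3 h at 37 °C. Absorbance read at 490 nm. % inhibition = (1 − sample OD/untreated control OD)×100.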

Series [17] can be described thus: as §4. It is filed as cell-based, HepG2 2.2.15. The conditions noted are these: HepG2.2.15 cells, read-out: TC50. An outline of the steps: as §5

SMILES strings stand for the structures. In brackets after ≈: the same amount, converted by molar mass.

Regarding `Nc1ccn([C@H]2CS[C@@H](CO)O2)c(=O)n1`, the inhibition at 3.13 µg/mL in the series on Hepatitis B virus [1] was 4.94%; in the series on Hepatitis B virus [2] it was -0.44%; in the series with Hepatitis B virus [3], 5.68%; in the series with Hepatitis B virus [4], -9.22%.

For `CC(C)CCC[C@@H](C)[C@H]1CC[C@@H]2[C@]1(C)CC[C@H]1[C@]23C=C[C@@]2(CC(=O)CC[C@]12C)OO3`, the inhibition at 3.13 µg/mL is 54.1% in the series with Hepatitis B virus [1], 77.5% in the series with Hepatitis B virus [2], 72.3% with Hepatitis B virus [3] and 58.7% in the series on Hepatitis B virus [4]. Moreover, the selectivity ratio at 192 h in series [5] amounted to 3.4; in series [11], 3.47. Further, the mortality at 336 h came out at 100% in series [6], 67% in series [8], 0% in series [9] and 100% in [10]. Besides, the IC50 in the series on Hepatitis B virus [7] was 1.86 µg/mL (≈ 4.49 µM); with Hepatitis B virus [12] it was 2.95 µg/mL (≈ 7.11 µM); with Hepatitis B virus [15], 2.59 µg/mL (≈ 6.25 µM); with Hepatitis B virus [16], 1.78 µg/mL (≈ 4.29 µM). Besides, the figures for the selectivity ratio at 96 h in series [13] and in series [14] were 5.51 and 5.79, respectively. In the series on HepG2 2.2.15, the Activity result is “Dose-dependent effect”. In addition, the CC50 at 96 h in [17] is 10.2 µg/mL (≈ 24.7 µM).

Turning to `CCC(CC[C@@H](C)[C@H]1CC[C@@H]2[C@]1(C)CC[C@H]1[C@]23C=C[C@@]2(C[C@@H](OC(C)=O)CC[C@]12C)OO3)C(C)C` (some centres not stated), the inhibition at 3.13 µg/mL was 25.6% in the series on Hepatitis B virus [1], 28.8% with Hepatitis B virus [2], 26.7% in the series on Hepatitis B virus [3] and 25.8% in the series with Hepatitis B virus [4]. Moreover, in the series on HepG2 2.2.15, the Activity result was “Dose-dependent effect”.

On to `CCC(CC[C@@H](C)[C@H]1CC[C@@H]2[C@]1(C)CC[C@H]1[C@]23C=C[C@@]2(C[C@@H](O)CC[C@]12C)OO3)C(C)C` (some centres not stated), for which the inhibition at 3.13 µg/mL amounted to 2.88% with Hepatitis B virus [1], 20% in the series on Hepatitis B virus [2], 19% with Hepatitis B virus [3] and 10.3% with Hepatitis B virus [4]. Also, the Activity result in the series on HepG2 2.2.15 is given as “Dose-dependent effect”.

For the molecule `CC(C)CCC[C@@H](C)[C@H]1CC[C@@H]2[C@]1(C)CC[C@H]1[C@]23C=C[C@@]2(C[C@@H](O)CC[C@]12C)OO3`, the inhibition at 3.13 µg/mL in the series with Hepatitis B virus [1] turned out to be 1.35%; in the series on Hepatitis B virus [2], 1.56%; in the series on Hepatitis B virus [3], 1.2%; in the series with Hepatitis B virus [4] it was 2.55%. For the same molecule, the Activity result in the series on HepG2 2.2.15 is “Dose-dependent effect”.

As for `CCC(CC[C@@H](C)[C@H]1CC[C@@H]2[C@]1(C)CC[C@H]1[C@]23C=C[C@@]2(CC(=O)CC[C@]12C)OO3)C(C)C` (some centres not stated), the inhibition at 3.13 µg/mL in the series on Hepatitis B virus [1] turned out to be 3.28%; with Hepatitis B virus [2], 5.7%; in the series on Hepatitis B virus [3] it was 1.91%; with Hepatitis B virus [4] it was 2.36%. Also, in the series on HepG2 2.2.15, the Activity result is “Dose-dependent effect”.

`CC(=O)O[C@H]1CC[C@]2(C)[C@H]3CC[C@]4(C)[C@@H]([C@H](C)CCCC(C)C)CC[C@H]4[C@@]34C=C[C@@]2(C1)OO4`: the inhibition at 3.13 µg/mL in the series with Hepatitis B virus [1] was determined as 3.51%; with Hepatitis B virus [2], 13.8%; in the series on Hepatitis B virus [3], 13%; with Hepatitis B virus [4], 7.56%. Further, the Activity result in the series with HepG2 2.2.15 is reported as “Dose-dependent effect”.

In general, inhibition refers to the relative decrease from the control value, in per cent. By mortality is commonly meant the percentage killed. By IC50 is commonly meant the point on the concentration scale where inhibition reaches its midpoint.
